# Screening results: PubChem, Johns Hopkins Ion Channel Center
# TRPC6 inhibitor = inhibitors of mouse TRPC6 channel | HEK293-TRPC6, membrane potential dye, ACh-evoked depolarization; hits give low values | B-score at 10 µM | 310,000 compounds, 1.1% hits | Q61143;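 active = B-score under library mean minus 3 SD, initial fluorescence not abnormally high, positive integrated signal ratio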;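 also: B-score derived from integrated fluorescence ratio over the kinetic read; more negative B-score means stronger inhibition of depolarization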
# TRPC4 potent = TRPC4 (mouse) allosteric potentiation. 310,000 compounds, 0.42% hits. B-score at 10 µM. AID 2227. HEK293 TRPC4beta/mu-opioid, DAMGO EC20, Fluo-4 Ca2+ flux; hits give high values. Q9QUQ5;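 active = B-score of calcium response area above 5 SD of library B-scores, with initial fluorescence ratio within 5 SD of library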;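 also: B-score of integrated fluorescence ratio over time as area under calcium response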
# Target sequence (Q9QUQ5 whole entry, looked up): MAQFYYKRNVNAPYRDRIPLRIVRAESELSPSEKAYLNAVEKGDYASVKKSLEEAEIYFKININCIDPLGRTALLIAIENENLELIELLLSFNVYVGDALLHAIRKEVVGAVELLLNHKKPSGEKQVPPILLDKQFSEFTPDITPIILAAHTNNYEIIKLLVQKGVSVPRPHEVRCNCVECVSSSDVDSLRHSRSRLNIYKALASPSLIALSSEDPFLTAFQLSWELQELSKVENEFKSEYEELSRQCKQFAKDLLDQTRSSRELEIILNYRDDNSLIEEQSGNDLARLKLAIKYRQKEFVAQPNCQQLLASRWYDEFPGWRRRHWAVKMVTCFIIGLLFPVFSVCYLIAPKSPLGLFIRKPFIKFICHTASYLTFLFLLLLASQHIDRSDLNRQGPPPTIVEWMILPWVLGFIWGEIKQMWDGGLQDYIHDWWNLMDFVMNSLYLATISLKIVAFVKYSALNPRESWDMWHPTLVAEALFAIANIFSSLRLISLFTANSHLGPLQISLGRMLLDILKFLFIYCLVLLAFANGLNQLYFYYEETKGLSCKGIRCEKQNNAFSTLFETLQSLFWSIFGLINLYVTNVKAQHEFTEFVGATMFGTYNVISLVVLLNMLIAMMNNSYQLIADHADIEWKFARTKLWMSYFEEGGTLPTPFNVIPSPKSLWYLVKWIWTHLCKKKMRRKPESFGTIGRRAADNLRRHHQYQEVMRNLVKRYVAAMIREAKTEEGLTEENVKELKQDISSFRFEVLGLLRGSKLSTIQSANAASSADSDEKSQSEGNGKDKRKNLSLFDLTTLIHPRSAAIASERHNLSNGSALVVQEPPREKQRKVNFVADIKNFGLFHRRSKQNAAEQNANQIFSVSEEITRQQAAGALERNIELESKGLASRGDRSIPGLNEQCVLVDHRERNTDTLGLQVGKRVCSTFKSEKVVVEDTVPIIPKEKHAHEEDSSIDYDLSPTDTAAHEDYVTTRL
# TRPC6 act = activates the mouse TRPC6 cation channel. B-score at 10 µM. Q61143. AID 2550. HEK293-TRPC6 membrane potential dye fluorescence; hits give high values. 310,000 compounds, 0.13% hits;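 active = B-score of the integrated fluorescence ratio above library mean plus 3 SD, and starting fluorescence ratio within library mean plus 5 SD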;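 also: higher score means more depolarization so channel activation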
# TRPC4 inh = blocks the mouse TRPC4 cation channel | B-score at 10 µM | Q9QUQ5 | 300,000 compounds, 0.39% hits | HEK293 TRPC4beta/mu-opioid, DAMGO-evoked Fluo4 calcium flux; hits give low values;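 active = B-score over 3 SD under the library average, no early fluorescence shift, positive overall ratio signal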
#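 Material: HEK293 cells with stable TRPC4beta plus mu-opioid receptor expression; probe or stimulus: DAMGO in two steps, submaximal then maximal; technique: Fluo4 calcium fluorescence by kinetic imaging, 5 s 1 Hz baseline; measure: integrated fluorescence ratio relative to baseline, converted to per-well B score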
# TRPC4 agonist = activators of mouse TRPC4 channel; 310,000 compounds, 0.49% hits; B-score at 10 µM; HEK293 TRPC4beta/mu-opioid, Fluo4 calcium fluorescence; hits give high values; Q9QUQ5;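 active = B-score above 5 SD of library B-scores, and initial fluorescence ratio not above library mean plus 5 SD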;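 also: positive B-score marks a calcium rise read as TRPC4 activation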
#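 Technique: kinetic Fluo4 calcium fluorescence; Test system: TRPC4beta and mu-opioid receptor HEK293 stable cells; Measure: B-scored integrated calcium fluorescence ratio; Benchmarks: low control buffer alone, high control maximal DAMGO; Schedule: 45 min room-temperature Fluo4 loading, 110 s read.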
# TRPC4 sel inh 2 = second selectivity test of TRPC6 inhibitors: effect on mouse TRPC4 | 920 compounds, 42% hits | inhibition, % at 10 µM | HEK293 TRPC4/MOR, membrane potential dye fluorescence; channel activated by saturating DAMGO dose | shares compounds with TRPC6 inhibitor | AID 2776;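 active = compounds whose fluorescence signal differed from control wells by over 3 SD, either direction, in both duplicate plates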
# TRPC4 spec = tests whether TRPC6 inhibitors also affect mouse TRPC4; shares compounds with TRPC6 inhibitor; HEK293 TRPC4/mu-opioid, membrane potential fluorescence; activity change, negative = inhibition, % at 10 µM; 920 compounds, 61% hits; AID 2777;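 active = rise or fall in signal beyond 3 SD of buffer-only wells in both replicate plates, either sign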;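 also: integrated kinetic ratio of fluorescence range over baseline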
# HEK293 MPD ctr 2-1 = second counter-screen for TRPC6 inhibitors: parental HEK293 cells | shares compounds with TRPC6 inhibitor | parental HEK293 membrane potential dye fluorescence; maximal acetylcholine challenge after compound addition | signal change vs control, % at 10 µM | 920 compounds, 31% hits | AID 2779;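 active = membrane potential signal moving either way by over 3 SD of the maximum-effect control, in both duplicate plates, meaning non-specific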
# HEK293 MPD ctr-1 = checks TRPC6 inhibitor effects in parental HEK293 cells; shares compounds with TRPC6 inhibitor; parental HEK293 membrane potential dye fluorescence; membrane potential signal change, % at 10 µM; 920 compounds, 60% hits; AID 2780;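 active = membrane potential signal shifting up or down by more than 3 SD of buffer-only wells, on both duplicate plates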
# HEK293 MPD ctr-2 = parental HEK293 nonspecific activity of TRPC6 modulators. shares compounds with TRPC6 inhibitor. membrane potential dye fluorescence. membrane potential signal change, % at 10 µM. 2,400 compounds, 51% hits;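 active = membrane potential signal moves up or down beyond 5 SD from buffer-only wells, on both duplicate plates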
# HEK293 MPD ctr 2-2 = parental HEK293 nonspecific activity of TRPC6 modulators, second screen; shares compounds with TRPC6 inhibitor; membrane potential dye fluorescence; after compound, maximal acetylcholine stimulation; inhibition, % at 10 µM; 2,400 compounds, 14% hits;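 active = membrane potential signal drops by more than 5 SD from the mean control signal, in both duplicate plates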;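 also: plate controls were acetylcholine ECmax control wells for no effect and buffer only wells for full effect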
# TRPC4/MOR mod = mouse TRPC4 off-target activity of TRPC6 modulators | HEK293 TRPC4/mu-opioid, membrane potential fluorescence | AID 488927 | shares compounds with TRPC6 inhibitor | 2,400 compounds, 69% hits | percent change from control (negative = decrease, positive = increase), % at 10 µM;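 active = membrane potential signal moved up or down beyond 5 SD of buffer control wells, in both duplicate plates, actives on both sides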;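 also: plate controls were assay buffer wells for no effect and DAMGO maximal-effect wells for full effect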
# TRPC4 ctr inh 2 = second selectivity test of TRPC6 modulators against mouse TRPC4 | shares compounds with TRPC6 inhibitor | HEK293 TRPC4/mu-opioid, membrane potential dye fluorescence; stimulated with maximal-effect DAMGO | inhibition, % at 10 µM | 2,400 compounds, 55% hits | AID 488928;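 active = drop in membrane potential signal beyond 5 SD of the control wells in both duplicate plates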;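 also: TRPC4 counter screen for TRPC6 hits run under conditions tuned for TRPC6 not TRPC4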
# TRPC6 inh conf = mouse TRPC6 inhibitor confirmation. 3,300 compounds, 43% hits. shares compounds with TRPC6 inhibitor. inhibition, % at 10 µM. HEK293-TRPC6, membrane potential dye, ACh-evoked depolarization;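 active = fluorescence ratio falls more than 5 SD below the full-stimulation control mean, in both duplicate runs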;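 also: integrated fluorescence ratio of peak minus minimum over baseline after agonist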
# TRPC6 act conf = mouse TRPC6 activator confirmation; HEK293-TRPC6 membrane potential dye fluorescence, FDSS; 2,800 compounds, 11% hits; activation, % at 10 µM; shares compounds with TRPC6 inhibitor;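 active = ratio signal rise beyond 5 SD above unstimulated control wells' mean, seen in both duplicate runs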;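 also: plate controls were buffer EC0 wells for no effect and acetylcholine ECmax response for full effect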
# Numbers without * were called inactive; i = inactive; . = not tested or not shown; ! = not confirmed by another sample. Rows were chosen to be rich in hits. Some 2.3% of all compounds tested hit in one or more screens of this group.
SMILES,TRPC6 inhibitor,TRPC4 potent,TRPC6 act,TRPC4 inh,TRPC4 agonist,HEK293 MPD ctr-2,HEK293 MPD ctr 2-2,TRPC4/MOR mod,TRPC4 ctr inh 2,TRPC6 inh conf,TRPC6 act conf,others
C(#Cc1ccccc1)C[N+]1(CC#Cc2cccc3ccccc23)CCCC1,-5.5*,i,i,i,i,i,i,-14%*,i,i,i,
CC1CCCN(C(=O)COC(=O)c2cc(-c3cccs3)nn2-c2ccccc2)C1 (stereo not given),-6.5*,i,i,i,i,113%*,i,18%*,i,50%*,.,
CCN(Cc1ccncc1)C(=O)C(CO)c1ccccc1 (stereo not given),-5.7*,i,i,i,i,i,66%*,i,i,82%*,i,
O=C(Nc1cccc(C(F)(F)F)c1)C1CCN(S(=O)(=O)c2ccc(N3CCCC3=O)cc2)CC1,i,i,i,i,i,.,.,.,.,.,.,
O=C(COc1ccc(S(=O)(=O)N2CCCC2)cc1)Nc1ccc2c(c1)OCCO2,i,i,i,i,i,.,.,.,.,.,.,
CCOC(=O)c1ccc(NC(=O)CCc2ccc(CC)o2)cc1,-12*,i,i,i,i,.,.,.,.,i,.,TRPC4 sel inh 2=i;TRPC4 spec=i;HEK293 MPD ctr 2-1=i;HEK293 MPD ctr-1=i
Cn1c(-c2ccc3c(c2)OCO3)cnc1NCc1cccc(Cl)c1,-7.9*,i,i,i,i,.,.,.,.,i,i,TRPC4 sel inh 2=46%*;TRPC4 spec=i;HEK293 MPD ctr 2-1=i;HEK293 MPD ctr-1=i
CCCc1nc(N2CCOCC2)c(C#N)c2c1CCCC2,i,i,i,i,i,.,.,.,.,.,.,
COCCCC/C(=N\OCCN)c1ccc(C(F)(F)F)cc1,-5*!,i,i,i,i,i,i,12%*,48%*,43%*,i,
CN(C)CCn1c(=O)n(C2CCCCC2)c(=O)c2c3c(sc21)CCCCC3,i,i,i,i,i,.,.,.,.,.,.,
O=C(NC1CCCC1)C(c1ccncc1)N(CCCN1CCOCC1)C(=O)c1ccc(-c2ccccc2)[nH]1 (stereo not given),-5.1*,i,i,i,i,i,i,i,36%*,i,i,
COc1ccc(NC(=O)C(c2ccc(Cl)cc2)C(C)C)cn1 (stereo not given),i,i,i,i,i,.,.,.,.,.,.,
CCOc1cc(N2CCOCC2)c(OCC)cc1NC(=O)c1ccccc1C,i,i,i,i,i,.,.,.,.,.,.,
Oc1ccc(CN2CCc3ccccc3C2)c2cccnc12,-7.3*,i,i,-5*,i,.,.,.,.,i,i,TRPC4 sel inh 2=49%*;TRPC4 spec=2.4%*;HEK293 MPD ctr 2-1=i;HEK293 MPD ctr-1=5.0%*
CCN1CCCC(OC(=O)c2cc(-c3ccccc3Cl)nc3ccccc23)C1 (stereo not given),-5.5*,22*,i,i,i,134%*,i,24%*,45%*,i,.,
CC1CCN(C(=O)N2c3ccccc3Sc3ccccc32)CC1,i,i,i,i,i,.,.,.,.,.,.,
CC1CC(O)(CC(O)(c2ccccc2)c2ccccc2)C(C)CN1C (stereo not given),i,i,i,i,i,.,.,.,.,.,.,
CCc1ccc(CNc2ccc3c(c2)ncn3C(C)(C)C)cc1,i,i,i,i,i,.,.,.,.,.,.,
Cc1ccc(N=Nc2c(=O)[nH]n3c(C)cc(C)nc23)cc1,-6.1*,14*,i,i,i,-134%*,i,-14%*,i,41%*,i,
CC1=C/C(=C\C=C(C#N)C#N)N(C)c2ccccc21,i,i,i,i,i,.,.,.,.,.,.,
COc1ccc(NC(=O)C(=O)NCC2CCCN2S(=O)(=O)c2cccs2)cc1 (stereo not given),i,i,i,i,i,.,.,.,.,.,.,
CN(C)CCCOC(=O)C1c2ccccc2Oc2ccccc21,-8.5*,i,i,i,i,.,.,.,.,63%*,.,TRPC4 sel inh 2=i;TRPC4 spec=7.3%*;HEK293 MPD ctr 2-1=28%*;HEK293 MPD ctr-1=7.4%*
O=C(Nc1cccc(C(=O)O)c1)/C(=C/c1ccc([N+](=O)[O-])cc1)NC(=O)c1ccccc1,i,i,i,i,i,.,.,.,.,.,.,
CCCCCCOC(=O)c1ccc(N)cc1,-5.5*,i,i,i,i,i,i,i,34%*,i,i,
Cc1cc(C)c2nc(N3CCC(C(=O)NCc4cccnc4)CC3)sc2c1,-5.3*,i,i,i,i,i,i,i,i,i,i,
Cc1ccc(Sc2ccc(CN3CCCC3)cc2[N+](=O)[O-])cc1,i,i,i,i,i,.,.,.,.,.,.,
O=[N+]([O-])c1ccc(-c2nn(-c3ccccc3)cc2/C=N/n2c(-c3ccncc3)n[nH]c2=S)cc1,i,i,i,i,i,.,.,.,.,.,.,
CC(C)COc1ccc(S(=O)(=O)NNC(=O)c2cc3ccccc3o2)cc1,i,i,i,i,i,.,.,.,.,.,.,
CCn1ccnc1CN(C)C(=O)CCc1nnc(CCCc2ccccc2)o1,i,i,i,i,i,.,.,.,.,.,.,
